Data as given in ChEMBL document CHEMBL4043182, “On the synthesis of quinone-based BODIPY hybrids: New insights on antitumor activity and mechanism of action in cancer cells” (Bioorg Med Chem Lett, 2017).

How the values were obtained:
[1] = system: MDA-MB-435; assay: Antiproliferative activity against human MDA-MB-435 cells after 72 hrs by MTT assay; assay type: functional, cell-based; conditions: MDA-MB-435, 72 h
Method in brief: (§1)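 MTT reduction: cancer lines plated at 0.7×10^5 to 0.3×10^6 cells/well, V79 and L929 fibroblasts at 0.5×10^5 cells/well. Compounds in DMSO (0.1%) were given for 24 h at 0.04–40.92 µM or 72 h at 0.04–8.19 µM. Fresh medium with 0.5 mg/mL MTT was added for 3 h, then formazan was dissolved in DMSO and read at 595 nm as % of control. IC50 came from nonlinear regression with 95% CI. Doxorubicin (0.001–1.06 µM) was the positive control. Triplicate, ≥3 repeats.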

[2] = system: SF-295; assay: Cytotoxicity against human SF295 cells after 24 hrs in presence of GSH-OEt by MTT assay; assay type: functional, cell-based; conditions: SF-295, 24 h
Method in brief: (§2)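 24 h MTT exposure (0.04–40.92 µM in 0.1% DMSO), with or without co-treatment with GSH ethyl ester (15 mM) to gauge the ROS contribution. MTT was 0.5 mg/mL for 3 h, with formazan dissolved in DMSO and absorbance at 595 nm expressed as % of control. Triplicate, repeated at least three times.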

[3] = system: SF-295; assay: Cytotoxicity against human SF295 cells after 24 hrs in absence of GSH-OEt by MTT assay; assay type: functional, cell-based; conditions: SF-295, 24 h; method in brief: as §2
[4] = system: PC-3; assay: Antiproliferative activity against human PC3 cells after 72 hrs by MTT assay; assay type: functional, cell-based; conditions: PC-3, 72 h; method in brief: as §1
[5] = system: PC-3; assay: Cytotoxicity against human PC3 cells after 24 hrs in presence of GSH-OEt by MTT assay; assay type: functional, cell-based; conditions: PC-3, 24 h; method in brief: as §2
[6] = system: SF-295; assay: Antiproliferative activity against human SF295 cells after 72 hrs by MTT assay; assay type: functional, cell-based; conditions: SF-295, 72 h; method in brief: as §1
[7] = system: L929; assay: Cytotoxicity against mouse L929 cells after 24 hrs in presence of GSH-OEt by MTT assay; assay type: cell-based; conditions: L929, 24 h; method in brief: as §2
[8] = system: SW-620; assay: Antiproliferative activity against human SW620 cells after 72 hrs by MTT assay; assay type: functional, cell-based; conditions: SW-620, 72 h; method in brief: as §1
[9] = system: L929; assay: Cytotoxicity against mouse L929 cells after 24 hrs in absence of GSH-OEt by MTT assay; assay type: cell-based; conditions: L929, 24 h; method in brief: as §2
[10] = system: HCT-116; assay: Cytotoxicity against human HCT116 cells after 24 hrs in presence of GSH-OEt by MTT assay; assay type: functional, cell-based; conditions: HCT-116, 24 h; method in brief: as §2
[11] = system: V79; assay: Antiproliferative activity against chinese hamster V79 cells after 72 hrs by MTT assay; assay type: cell-based; conditions: Cricetulus griseus, V79, 72 h; method in brief: as §1
[12] = system: HCT-116; assay: Antiproliferative activity against human HCT116 cells after 72 hrs by MTT assay; assay type: functional, cell-based; conditions: HCT-116, 72 h; method in brief: as §1
[13] = system: L929; assay: Antiproliferative activity against mouse L929 cells after 72 hrs by MTT assay; assay type: cell-based; conditions: L929, 72 h; method in brief: as §1
[14] = system: PC-3; assay: Cytotoxicity against human PC3 cells after 24 hrs in absence of GSH-OEt by MTT assay; assay type: functional, cell-based; conditions: PC-3, 24 h; method in brief: as §2
[15] = system: HCT-116; assay: Cytotoxicity against human HCT116 cells after 24 hrs in absence of GSH-OEt by MTT assay; assay type: functional, cell-based; conditions: HCT-116, 24 h; method in brief: as §2

`CC1(C)CC(n2cc(CNc3ccc4n3[B-](F)(F)[N+]3=C(Cl)C=CC3=C4c3ccccc3)nn2)C2=C(O1)C(=O)c1ccccc1C2=O` (stereo unspecified) showed an IC50 [1] of over 7.83 µM, an IC50 [2] of over 40 µM and an IC50 [3] of over 40 µM. For the same molecule, the IC50 [4] was over 7.83 µM, the IC50 [5] was over 40 µM and the IC50 [6] was over 7.83 µM. For the same molecule, the IC50 [7] was over 40 µM, the IC50 [8] was over 7.83 µM and the IC50 [9] was over 40 µM. The IC50 [10] was over 40 µM, the IC50 [11] was over 7.83 µM and the IC50 [12] was over 7.83 µM. For the same molecule, the IC50 [13] was over 7.83 µM, the IC50 [14] was over 40 µM and the IC50 [15] was over 40 µM.
`O=C1C2=C(OC(Cn3cc(CNc4ccc5n4[B-](F)(F)[N+]4=C(Cl)C=CC4=C5c4ccccc4)nn3)C2)C(=O)c2ccccc21` (stereo unspecified) gave an IC50 [1] of over 8.19 µM, an IC50 [2] of over 40 µM and an IC50 [3] of over 40 µM. The IC50 [4] was over 8.19 µM, the IC50 [5] was over 40 µM and the IC50 [6] was over 8.19 µM. For the same molecule, the IC50 [7] was over 40 µM, the IC50 [8] was over 8.19 µM and the IC50 [9] was over 40 µM. The IC50 [10] was over 40 µM, the IC50 [11] was over 8.19 µM and the IC50 [12] was over 8.19 µM. It also gave an IC50 [13] of over 8.19 µM, an IC50 [14] of over 40 µM and an IC50 [15] of over 40 µM.
`COc1cccc2c1C(=O)c1c(O)c3c(c(O)c1C2=O)C[C@@](O)(C(=O)CO)C[C@@H]3O[C@H]1C[C@H](N)[C@H](O)[C@H](C)O1` [DOXORUBICIN] showed an IC50 [1] of 0.94 µM, an IC50 [4] of 0.05 µM and an IC50 [6] of 0.45 µM. The IC50 [8] was 0.29 µM, the IC50 [11] was 0.25 µM and the IC50 [13] was 0.22 µM.
